Experimental data reported in ChEMBL document CHEMBL1135145, “Synthesis and bioactivities of novel 4,5,6,7-tetrahydrothieno[2,3-c]pyridines as inhibitors of tumor necrosis factor-alpha (TNF-alpha) production” (Bioorg Med Chem Lett, 2002).

Organism: Rattus norvegicus
Test: In vitro inhibition of lipopolysaccharide stimulated tumor necrosis factor-alpha production in rat whole blood
Type: functional
In short: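 Rat whole blood diluted to 50% in RPMI-1640 containing streptomycin and penicillin. Compound in DMSO, or DMSO vehicle, preincubated for 30 min at 37 °C in 5% CO2. Stimulated with 10 µg/mL LPS (E. coli B055:B5) and incubated 4 h under the same conditions. IC50 taken for inhibition of TNF-α production.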

Row | SMILES | IC50
1 | CC(=O)N1CCc2c(sc(N(CC(C)C)CC(C)C)c2C(=O)c2ccccc2Cl)C1 | 30 µM
2 | COc1ccc(C(=O)c2c(NC(C)=O)sc3c2CCN(C(C)=O)C3)cc1 | 26 µM
3 | CC(=O)N1CCc2c(sc(NC(=O)C(C)C)c2C(=O)c2ccc(Cl)cc2)C1 | > 100 µM
4 | CC(=O)N1CCc2c(sc(NC(=O)C3CC3)c2C(=O)c2cccc(Cl)c2)C1 | 20 µM
5 | CC(C)C(=O)Nc1sc2c(c1C(=O)c1ccccc1Cl)CCN(C(=O)C1CC1)C2 | 2.6 µM
6 | CC(=O)N1CCc2c(sc(NC(=O)C(C)C)c2C(=O)c2ccccc2Cl)C1 | 2.6 µM
7 | CCOC(=O)c1c(NC(=O)c2cccnc2)sc2c1CCN(C(C)=O)C2 | 22 µM
8 | CC(=O)N1CCc2c(sc(NC(=O)C(C)(C)C)c2C(=O)c2ccccc2Cl)C1 | 3.4 µM
9 | CC(=O)N1CCc2c(sc(NC(=O)C(C)C)c2C(=O)c2ccccc2)C1 | 3 µM
10 | CCN(CC)C(=O)N(C)c1sc2c(c1C(=O)c1ccccc1Cl)CCN(C(C)=O)C2 | 10 µM
11 | CC(=O)N1CCc2c(sc(NC(=O)C(C)(C)C)c2Cc2ccccc2Cl)C1 | 29 µM
12 | COc1ccc(C(=O)c2c(NC(C)=O)sc3c2CCN(C(C)=O)C3)cc1OC | 46 µM
13 | Nc1sc2c(c1C(=O)c1ccccc1Cl)CCNC2 | > 100 µM
14 | CCOC(=O)c1c(NC(=O)C2CC2)sc2c1CCN(C(C)=O)C2 | 10 µM
15 | CC(=O)N1CCc2c(sc(N)c2C(=O)c2ccccc2Cl)C1 | 72 µM
16 | CC(C)C(=O)Nc1sc2c(c1C(=O)c1ccccc1Cl)CCN(Cc1ccccc1)C2 | 5 µM
17 | CCc1c(NC(=O)C(C)C)sc2c1CCN(C(C)=O)C2 | 23 µM
18 | CC(=O)N1CCc2c(sc(NC(=O)c3cccnc3)c2C(=O)c2ccccc2Cl)C1 | 12 µM
19 | CC(=O)N1CCc2c(sc(NC(=O)C3CCCCC3)c2C(=O)c2ccccc2Cl)C1 | 39 µM
20 | CC(C)C(=O)Nc1sc2c(c1C(=O)c1ccccc1Cl)CCN(C)C2 | 2 µM
21 | CC(=O)N1CCc2c(sc(NC(=O)C3CC3)c2C(=O)c2ccccc2Cl)C1 | 3 µM
22 | CC(=O)N1CCc2c(sc(NC(=O)c3ccccc3)c2C(=O)c2ccccc2)C1 | 48 µM
23 | CC(=O)N1CCc2c(sc(NC(=O)C(C)Br)c2C(=O)c2ccccc2Cl)C1 (configuration not stated) | 6 µM
24 | CC(=O)N1CCc2c(sc(NC(=O)C(C)(C)C)c2C(O)c2ccccc2Cl)C1 (configuration not stated) | 19 µM

Row | SMILES | IC50
25 | CCN1CCc2c(sc(N(CC)C(=O)C(C)C)c2C(=O)c2ccccc2Cl)C1 | 10 µM
26 | CC(=O)Nc1sc2c(c1C(=O)c1ccccc1Cl)CCN(C(C)=O)C2 | 9.5 µM
27 | CC(=O)N1CCc2c(sc(NC(=O)CCc3ccccc3)c2C(=O)c2ccccc2Cl)C1 | > 100 µM
28 | O=C(c1ccccc1Cl)c1c(NC(=O)C2CC2)sc2c1CCN(C(=O)C1CC1)C2 | 0.9 µM
29 | CCC(=O)Nc1sc2c(c1C(=O)c1ccccc1Cl)CCN(C(C)=O)C2 | 15 µM
30 | CC(=O)N1CCc2c(sc(NC(=O)C(C)C)c2C(=O)c2ccccc2C)C1 | 3.9 µM
31 | CC(=O)N1CCc2c(sc(NC(=O)c3cccnc3)c2C(=O)c2cccc(Cl)c2)C1 | 36 µM
32 | CCN1CCc2c(sc(NC(=O)C(C)C)c2C(O)c2ccccc2Cl)C1 (configuration not stated) | 100 µM
33 | CC(=O)N1CCc2c(sc(NC(=O)c3ccc(F)cc3)c2C(=O)c2ccccc2Cl)C1 | 100 µM
34 | O=C(Nc1sc2c(c1C(=O)c1ccccc1Cl)CCN(C(=O)C1CC1)C2)c1ccccc1 | > 100 µM
35 | CCOC(=O)c1c(NC(=O)C(C)C)sc2c1CCN(C(C)=O)C2 | 22 µM
36 | CCN(CC)C(=O)Nc1sc2c(c1C(=O)c1ccccc1Cl)CCN(C(C)=O)C2 | 0.51 µM
37 | CC(=O)N1CCc2c(C(=O)c3ccccc3Cl)csc2C1 | 38 µM
38 | CC(=O)N1CCc2c(sc(NC(=O)/C=C/c3ccccc3)c2C(=O)c2ccccc2Cl)C1 | > 100 µM
39 | CC(=O)N1CCc2c(sc(NC(=O)C(C)C)c2C(C)O)C1 (configuration not stated) | 38 µM
40 | COc1cccc(OC)c1C(=O)c1c(NC(C)=O)sc2c1CCN(C(C)=O)C2 | 88 µM
41 | CN1CCc2c(sc(NC(=O)C3CC3)c2C(=O)c2ccccc2Cl)C1 | 1.3 µM
42 | O=C(c1ccccc1Cl)c1c(NC(=O)C2CC2)sc2c1CCN(Cc1ccccc1)C2 | 6.5 µM
43 | CC(=O)c1c(NC(=O)C2CC2)sc2c1CCN(C(C)=O)C2 | 28 µM
44 | CC(=O)N1CCc2c(sc(NC(=O)C(C)Cl)c2C(=O)c2ccccc2Cl)C1 (configuration not stated) | 12 µM
45 | CC(=O)N1CCc2c(sc(NC(=O)C3CCC3)c2C(=O)c2ccccc2Cl)C1 | 2.9 µM
46 | CC(=O)N1CCc2c(sc(N(C)C(=O)C3CC3)c2C(=O)c2ccccc2Cl)C1 | 74 µM
47 | CC(C)C(=O)Nc1sc2c(c1C(=O)c1ccccc1Cl)CCNC2 | 4 µM
48 | O=C(Nc1sc2c(c1C(=O)c1ccccc1Cl)CCN(C(=O)C1CC1)C2)c1cccnc1 | 3.9 µM

Row | SMILES | IC50
49 | CC(=O)c1c(NC(=O)C(C)C)sc2c1CCN(C(C)=O)C2 | 35 µM
50 | O=C(Nc1sc2c(c1C(=O)c1ccccc1Cl)CCN(Cc1ccccc1)C2)c1cccnc1 | 7.1 µM
51 | CC(=O)N1CCc2c(sc(NC(=O)CCl)c2C(=O)c2ccccc2Cl)C1 | > 100 µM
52 | CC(=O)N1CCc2c(sc(NC(=O)C(C)C)c2C(=O)c2cccc(Cl)c2)C1 | 7.6 µM
53 | CCN(CC)C(=O)Nc1sc2c(c1C(=O)c1c(OC)cccc1OC)CCN(C(C)=O)C2 | 3.8 µM
54 | CC(=O)N1CCc2c(sc(NC(=O)C3CC3)c2C(=O)c2ccccc2C)C1 | 2.9 µM
55 | CC(C)CN(CC(C)C)c1sc2c(c1C(=O)c1ccccc1Cl)CCN(C(=O)C1CC1)C2 | > 100 µM
56 | O=C(c1ccccc1Cl)c1c(N(CC2CCCCC2)CC2CCCCC2)sc2c1CCN(C(=O)C1CC1)C2 | > 100 µM
57 | CC(=O)N1CCc2c(sc(NC(=O)C(C)N)c2C(=O)c2ccccc2Cl)C1 (configuration not stated) | 8 µM
58 | CCCCCCC(=O)Nc1sc2c(c1C(=O)c1ccccc1Cl)CCN(C(C)=O)C2 | > 100 µM
59 | CC(=O)N1CCc2c(sc(N(C)C(=O)C(C)C)c2C(=O)c2ccccc2Cl)C1 | 33 µM
60 | CC(=O)N1CCc2c(sc(NC(=O)c3cccnc3)c2C(=O)c2ccccc2)C1 | 14 µM
61 | CC(=O)N1CCc2c(sc(NC(=O)C3CC3)c2C(=O)c2ccccc2)C1 | 3 µM
62 | O=C(Nc1sc2c(c1C(=O)c1ccccc1Cl)CCN(Cc1ccccc1)C2)c1ccccc1 | > 100 µM
63 | CC(=O)N1CCc2c(sc(NC(=O)c3ccncc3)c2C(=O)c2ccccc2Cl)C1 | 21 µM
64 | CC(=O)N1CCc2c(sc(NC(=O)c3ccccc3)c2C(=O)c2ccccc2Cl)C1 | 46 µM
65 | CCN1CCc2c(sc(NC(=O)C(C)C)c2C(=O)c2ccc3c(c2)OCO3)C1 | 78 µM
66 | CC(=O)N1CCc2c(sc(N(CC3CCCCC3)CC3CCCCC3)c2C(=O)c2ccccc2Cl)C1 | 100 µM
67 | CCN1CCc2c(sc(NC(=O)C(C)C)c2C(=O)c2ccccc2Cl)C1 | 0.92 µM
68 | CCNC(=O)Nc1sc2c(c1C(=O)c1ccccc1Cl)CCN(C(C)=O)C2 | 10 µM
69 | C[C@@H]1C[C@H]2[C@@H]3CCC4=CC(=O)C=C[C@]4(C)[C@@]3(F)[C@@H](O)C[C@]2(C)[C@@]1(O)C(=O)CO [DEXAMETHASONE] | 0.02 µM
70 | CC(=O)CCCCn1c(=O)c2c(ncn2C)n(C)c1=O [PENTOXIFYLLINE] | 40 µM

The compounds below were run on Rattus norvegicus (assay: Compound was evaluated in vivo for the inhibition of LPS-stimulated serum TNF-alpha production in rat after oral administration of the compound).
Type: functional
In short: (§1)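 Male SD rats, 6 weeks old, given compound orally as a suspension in 0.5% CMC. LPS (E. coli B055:B5, 0.1 mg/kg) injected iv 1 h after dosing. Animals killed and bled 90 min later. Serum TNF-α measured by ELISA. ED50 derived from TNF-α yield relative to LPS controls without compound.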

Row | SMILES | ED50
71 | C[C@@H]1C[C@H]2[C@@H]3CCC4=CC(=O)C=C[C@]4(C)[C@@]3(F)[C@@H](O)C[C@]2(C)[C@@]1(O)C(=O)CO [DEXAMETHASONE] | 0.12 mg/kg

These compounds were tested on Rattus norvegicus (assay: Compound was evaluated in vivo for the inhibition of LPS-stimulated serum TNF-alpha production in rat after oral administration at a dose 100 mg/kg).
Type: functional
In short: as §1

Row | SMILES | inhibition in vivo at 100 mg/kg
72 | CC(=O)CCCCn1c(=O)c2c(ncn2C)n(C)c1=O [PENTOXIFYLLINE] | 74.4%

What follows are compounds tested on Rattus norvegicus (assay: Compound was evaluated in vivo for the inhibition of LPS-stimulated serum TNF-alpha production in rat after oral administration at a dose 50 mg/kg).
Type: functional
In short: as §1

Row | SMILES | inhibition in vivo at 50 mg/kg
73 | CC(=O)N1CCc2c(sc(NC(=O)C(C)C)c2C(=O)c2ccccc2Cl)C1 | 2.4%
74 | CC(=O)N1CCc2c(sc(NC(=O)C(C)C)c2C(=O)c2ccccc2)C1 | 35%
75 | CCOC(=O)c1c(NC(=O)C2CC2)sc2c1CCN(C(C)=O)C2 | 64.2%
76 | CC(=O)N1CCc2c(sc(NC(=O)C3CC3)c2C(=O)c2ccccc2Cl)C1 | 35%
77 | CC(=O)N1CCc2c(sc(NC(=O)C(C)C)c2C(=O)c2ccccc2C)C1 | 3.9%
78 | CCOC(=O)c1c(NC(=O)C(C)C)sc2c1CCN(C(C)=O)C2 | 49.1%
79 | CC(=O)c1c(NC(=O)C2CC2)sc2c1CCN(C(C)=O)C2 | 31.3%
80 | CC(=O)c1c(NC(=O)C(C)C)sc2c1CCN(C(C)=O)C2 | 22.7%
81 | CC(=O)N1CCc2c(sc(NC(=O)C3CC3)c2C(=O)c2ccccc2C)C1 | 58.6%
82 | CC(=O)N1CCc2c(sc(NC(=O)C3CC3)c2C(=O)c2ccccc2)C1 | 34.1%
